# Measurements reported in ChEMBL document CHEMBL4257580, “Tanshinone-IIA-Based Analogues of Imidazole Alkaloid Act as Potent Inhibitors To Block Breast Cancer Invasion and Metastasis in Vivo” (J Med Chem, 2018).
# pIC50: −log10 of the molar value. The source made the active and inactive calls. No cut-off for these calls is given here.
# Experiments:
# MDA-MB-231 [1] = experiment: Induction of apoptosis in human MDA-MB-231 cells assessed as late apoptotic cells at 15 uM after 72 hrs by annexin-V/propidium iodide double staining based flow cytometry (reference value: 0.12%); type: functional
# MDA-MB-231 [2] = experiment: Antiangiogenesis activity in human MDA-MB-231 cells xenografted in fil1:EGFP transgenic zebrafish sub-intestinal vessels assessed as slowing of the sprout of angiogenesis at 5 uM measured every 24 hrs by fluorescence microscopy; type: functional, cell-based
# Method in brief: (§1)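 Tg(fli1:EGFP) embryos at 48 hpf injected with 10–50 nL of DiI-labelled cells (~10^7 cells/mL in serum-free DMEM) into the perivitelline space near the subintestinal vessels. Ten embryos per well kept in 2 mL aquaculture water with 0 or 5 μM for 96 h. Imaged every 24 h by fluorescence microscopy; tumour area and trunk/tail fluorescence quantified, n=10/group, three experiments.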
# MDA-MB-231 [3] = experiment: Antimigratory activity in human MDA-MB-231 cells at 3 uM up to 72 hrs by wound healing assay relative to control; type: functional
# Method in brief: (§2)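 Scratch assay: 1×10^5 cells/well grown to more than 80% confluence and wounded with a pipette tip. Cells then incubated with 0, 3 or 6 μM in serum-free DMEM for 72 h. The same field was imaged repeatedly over 3 days. Migration rate is wound filling, averaged over 10 fields; three independent experiments, mean ± SD.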
# MDA-MB-231 [4] = experiment: Cell cycle arrest in human MDA-MB-231 cells assessed as accumulation at S phase at 5 uM after 72 hrs by propidium iodide staining based flow cytometry (reference value: 42.60%); type: functional
# MDA-MB-231 [5] = experiment: Antimetastasis activity in human MDA-MB-231 cells assessed upregulation of GSKbeta protein expression at 5 to 15 uM after 72 hrs by Western blot analysis; type: functional, cell-based
# Method in brief: (§3)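 Cells treated with 0, 5, 10 or 15 μM for 72 h. Lysates quantified by BCA, equal protein resolved on 10% tricine SDS-PAGE and transferred to nitrocellulose. Membranes blocked in 5% milk/TBST, then primary antibodies 1:1000 overnight at 4 °C and HRP secondary 1:2000 for 1 h at room temperature. Three independent experiments.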
# MDA-MB-231 [6] = experiment: Antimigratory activity in human MDA-MB-231 cells up to 72 hrs by wound healing assay; type: functional, cell-based; method in brief: as §2
# HeLa = experiment: Antiproliferative activity against human HeLa cells after 72 hrs by MTT assay; type: functional, cell-based
# Method in brief: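 A549, HeLa, HepG2 and normal liver L02 cells kept in DMEM with 10% FBS at 37 °C under 5% CO2. Plated at 5×10^3 cells/well for 24 h, then treated with graded concentrations for 72 h. Viability measured by MTT reduction (5 h), formazan dissolved in DMSO and read at 570 nm. Three repeats.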
# MDA-MB-231 [7] = experiment: Induction of DNA damage in human MDA-MB-231 cells assessed as increase in olive tail moment at 10 to 20 uM by comet assay; type: functional, cell-based
# Method in brief: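 Neutral comet assay on cells treated with 0, 10 or 20 μM for 24 h. DNA stained with SYBR Green I and imaged by fluorescence microscopy. Olive tail moment measured on 50 randomly selected cells per slide.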
# MDA-MB-231 [8] = experiment: Antimetastasis activity in human MDA-MB-231 cells assessed reduction in stress fibers by measuring F-actin protein expression at 5 to 10 uM after 24 hrs by immunofluorescence based assay
# MDA-MB-231 [9] = experiment: Antimetastasis activity in human MDA-MB-231 cells assessed reduction in FAK protein expression at 5 to 15 uM after 72 hrs by Western blot analysis; type: functional, cell-based; method in brief: as §3
# MDA-MB-231 [10] = experiment: Antimetastasis activity in human MDA-MB-231 cells assessed as changes in cell morphology at 5 to 10 uM after 24 hrs by based laser confocal microscopy
# MDA-MB-231 [11] = experiment: Antiinvasive activity against human MDA-MB-231 cells assessed as reduction in number of black holes at 6 uM after 24 hrs by FITC-gelatin based confocal microscopy; type: functional, cell-based
# Method in brief: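 Coverslips coated with poly-L-lysine, fixed with glutaraldehyde, overlaid with 0.2% FITC-gelatin in PBS/2% sucrose and quenched with sodium borohydride. Cells (2×10^5/well) plated with 0, 3 or 6 μM at 37 °C for 24 h. Gelatin degradation, seen as nonfluorescent dark holes, imaged by laser confocal microscopy; F-actin counterstained with rhodamine-phalloidin.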
# MDA-MB-231 [12] = experiment: Induction of apoptosis in human MDA-MB-231 cells assessed as late apoptotic cells at 10 uM after 72 hrs by annexin-V/propidium iodide double staining based flow cytometry (reference value: 0.12%); type: functional
# MDA-MB-231 [13] = experiment: Induction of apoptosis in human MDA-MB-231 cells assessed as early apoptotic cells at 5 uM after 72 hrs by annexin-V/propidium iodide double staining based flow cytometry (reference value: 0.02%); type: functional
# MDA-MB-231 [14] = experiment: Cell cycle arrest in human MDA-MB-231 cells assessed as accumulation at G1 phase at 5 uM after 24 hrs by propidium iodide staining based flow cytometry (reference value: 49.40%)
# MDA-MB-231 [15] = experiment: Induction of DNA damage in human MDA-MB-231 cells assessed as up-regulation of p53 expression at 2 to 15 uM by Western blot analysis; type: functional, cell-based
# MDA-MB-231 [16] = experiment: Antiangiogenesis activity in human MDA-MB-231 cells xenografted in fil1:EGFP transgenic zebrafish sub-intestinal vessels assessed as inhibition of cell migration at 5 uM measured every 24 hrs for 96 hrs by fluorescence microscopy; type: functional, cell-based; method in brief: as §1
# MDA-MB-231 [17] = experiment: Antitumor activity in human MDA-MB-231 cells xenografted in fil1:EGFP transgenic zebrafish sub-intestinal vessels assessed as reduction in tumor area at 5 uM measured every 24 hrs for 96 hrs by fluorescence microscopy; type: functional, cell-based; method in brief: as §1
# MDA-MB-231 [18] = experiment: Induction of DNA damage in human MDA-MB-231 cells assessed as increase in gammaH2AX focal positive cells up to 20 uM after 24 hrs by SYBR Green1-staining based fluorescence microscopy; type: functional, cell-based
structure (smiles),measurement,setting,value
Cc1coc2c3ccc4c(c3c3[nH]c(-c5ccc(O)cc5)nc3c12)CCCC4(C)C,Activity,MDA-MB-231 [1],2.73%
same,Activity,MDA-MB-231 [2],Active
same,Activity,MDA-MB-231 [3],<50%
same,Activity,MDA-MB-231 [4],46.41%
same,Activity,MDA-MB-231 [5],Active
same,Activity,MDA-MB-231 [6],Dose-dependent effect
same,pIC50,HeLa,4.40
same,Activity,MDA-MB-231 [7],Active
same,Activity,MDA-MB-231 [8],Active
same,Activity,MDA-MB-231 [9],Active
same,Activity,MDA-MB-231 [10],Active
same,Activity,MDA-MB-231 [11],Active
same,Activity,MDA-MB-231 [12],0.35%
same,Activity,MDA-MB-231 [13],2.22%
same,Activity,MDA-MB-231 [14],42.38%
same,Activity,MDA-MB-231 [15],Active
same,Activity,MDA-MB-231 [16],Active
same,Activity,MDA-MB-231 [17],Active
same,Activity,MDA-MB-231 [18],Active
